According to ChEMBL document CHEMBL1811752, “Synthesis and pharmacological characterization of bicyclic triple reuptake inhibitor 3-aryl octahydrocyclopenta[c]pyrrole analogues” (J Med Chem, 2011):

Key:
[1] = tested on: Mus musculus; assay: Antidepressant activity in po dosed mouse assessed as reduction of immobility time after 60 mins by tail suspension test; type: functional, organism-based
How it was run: (§1)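 Mouse tail suspension test, male mice (10–12 per group, blind). Single oral dose in 5% transcutol in saline, 60 min pretreatment. Immobility recorded automatically for 5 min. Compared with vehicle group. Desipramine 100 mg/kg PO used as reference. One-way ANOVA with Dunnett's post test, p < 0.05.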

[2] = tested on: Mus musculus; assay: Antidepressant activity in mouse assessed as reduction of immobility time at 100 mg/kg, po after 60 mins by tail suspension test relative to control; type: functional; set-up: scale not given: the % may be the effect or the level left; how it was run: as §1
[3] = tested on: Brain; assay: Drug level in mouse brain at 3 mg/kg, po; type: ADME, organism-based; set-up: dose 3 mg/kg, route oral; details: in vivo
How it was run: (§2)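 Male mice dosed orally at 3, 10 or 30 mg/kg in 5% transcutol/saline, 60 min before the tail suspension test. Terminal whole brain (ng/g) and plasma (ng/mL) samples taken from the test animals. Brain/plasma ratio derived from these levels.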

[4] = tested on: Brain; assay: Drug level in mouse brain at 10 mg/kg, po; type: ADME, organism-based; set-up: dose 10 mg/kg, route oral; details: in vivo; how it was run: as §2
[5] = target: Cytochrome P450 2D6 (Homo sapiens, UniProt P10635); assay: Inhibition of CYP2D6 in human liver microsomes by LC-MS/MS analysis; type: ADME, Microsome
Sequence of Cytochrome P450 2D6 (P10635 whole entry, canonical isoform): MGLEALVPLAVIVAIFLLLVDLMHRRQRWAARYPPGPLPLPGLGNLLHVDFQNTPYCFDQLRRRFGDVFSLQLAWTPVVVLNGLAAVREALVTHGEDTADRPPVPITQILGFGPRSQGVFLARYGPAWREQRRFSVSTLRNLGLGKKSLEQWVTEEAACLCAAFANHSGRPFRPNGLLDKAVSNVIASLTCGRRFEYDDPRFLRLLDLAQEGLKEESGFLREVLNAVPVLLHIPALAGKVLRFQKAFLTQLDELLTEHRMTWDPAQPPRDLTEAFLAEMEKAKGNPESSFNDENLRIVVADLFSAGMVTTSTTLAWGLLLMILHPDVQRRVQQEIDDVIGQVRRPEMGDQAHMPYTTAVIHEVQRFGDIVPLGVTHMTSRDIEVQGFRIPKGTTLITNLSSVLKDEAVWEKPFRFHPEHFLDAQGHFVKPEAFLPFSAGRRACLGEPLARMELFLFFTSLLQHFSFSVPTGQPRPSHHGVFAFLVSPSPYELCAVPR
How it was run: (§3)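 Human liver microsomes incubated with isoform-specific substrates and compound, typically 0.1–25 μM. Metabolite formation read by LC-MS/MS, […]. IC50 calculated from the decrease in metabolite formation relative to vehicle control.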

[6] = tested on: Brain; assay: Drug level in mouse brain assessed as (3aR,6aS)-3a-(3,4-dichlorophenyl)octahydrocyclopenta[c]pyrrole level at 3 mg/kg, po; type: ADME, organism-based; set-up: dose 3 mg/kg, route oral; details: in vivo; how it was run: as §2
[7] = target: Sodium-dependent noradrenaline transporter (Homo sapiens, UniProt P23975); assay: Inhibition of norepinephrine reuptake at NET expressed in MDCK cells; type: cell-based
Sequence of Sodium-dependent noradrenaline transporter (P23975 whole entry): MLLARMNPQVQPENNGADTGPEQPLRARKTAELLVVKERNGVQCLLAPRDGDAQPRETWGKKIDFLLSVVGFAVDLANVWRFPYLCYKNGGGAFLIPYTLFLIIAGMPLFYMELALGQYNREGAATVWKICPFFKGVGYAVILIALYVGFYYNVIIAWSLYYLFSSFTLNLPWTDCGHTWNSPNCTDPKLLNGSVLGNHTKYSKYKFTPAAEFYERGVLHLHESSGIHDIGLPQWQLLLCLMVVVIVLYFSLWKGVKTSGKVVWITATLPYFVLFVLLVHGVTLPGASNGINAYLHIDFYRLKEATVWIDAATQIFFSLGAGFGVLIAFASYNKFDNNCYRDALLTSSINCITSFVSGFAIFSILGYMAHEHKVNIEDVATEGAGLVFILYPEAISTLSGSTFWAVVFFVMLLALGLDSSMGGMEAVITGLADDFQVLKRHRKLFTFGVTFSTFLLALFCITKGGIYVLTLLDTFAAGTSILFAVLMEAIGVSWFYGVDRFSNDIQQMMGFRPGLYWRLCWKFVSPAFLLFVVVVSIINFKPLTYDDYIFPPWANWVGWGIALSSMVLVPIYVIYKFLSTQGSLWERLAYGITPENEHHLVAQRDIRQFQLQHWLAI

[8] = tested on: Brain; assay: Drug level in mouse brain assessed as (3aR,6aS)-3a-(3,4-dichlorophenyl)octahydrocyclopenta[c]pyrrole level at 10 mg/kg, po; type: ADME, organism-based; set-up: dose 10 mg/kg, route oral; details: in vivo; how it was run: as §2
[9] = target: Voltage-gated inwardly rectifying potassium channel KCNH2 (Homo sapiens, UniProt Q12809); assay: Inhibition of human ERG expressed in CHO cells by high throughput single cell planar patch clamp method; type: cell-based
Sequence of Voltage-gated inwardly rectifying potassium channel KCNH2 (Q12809 whole entry): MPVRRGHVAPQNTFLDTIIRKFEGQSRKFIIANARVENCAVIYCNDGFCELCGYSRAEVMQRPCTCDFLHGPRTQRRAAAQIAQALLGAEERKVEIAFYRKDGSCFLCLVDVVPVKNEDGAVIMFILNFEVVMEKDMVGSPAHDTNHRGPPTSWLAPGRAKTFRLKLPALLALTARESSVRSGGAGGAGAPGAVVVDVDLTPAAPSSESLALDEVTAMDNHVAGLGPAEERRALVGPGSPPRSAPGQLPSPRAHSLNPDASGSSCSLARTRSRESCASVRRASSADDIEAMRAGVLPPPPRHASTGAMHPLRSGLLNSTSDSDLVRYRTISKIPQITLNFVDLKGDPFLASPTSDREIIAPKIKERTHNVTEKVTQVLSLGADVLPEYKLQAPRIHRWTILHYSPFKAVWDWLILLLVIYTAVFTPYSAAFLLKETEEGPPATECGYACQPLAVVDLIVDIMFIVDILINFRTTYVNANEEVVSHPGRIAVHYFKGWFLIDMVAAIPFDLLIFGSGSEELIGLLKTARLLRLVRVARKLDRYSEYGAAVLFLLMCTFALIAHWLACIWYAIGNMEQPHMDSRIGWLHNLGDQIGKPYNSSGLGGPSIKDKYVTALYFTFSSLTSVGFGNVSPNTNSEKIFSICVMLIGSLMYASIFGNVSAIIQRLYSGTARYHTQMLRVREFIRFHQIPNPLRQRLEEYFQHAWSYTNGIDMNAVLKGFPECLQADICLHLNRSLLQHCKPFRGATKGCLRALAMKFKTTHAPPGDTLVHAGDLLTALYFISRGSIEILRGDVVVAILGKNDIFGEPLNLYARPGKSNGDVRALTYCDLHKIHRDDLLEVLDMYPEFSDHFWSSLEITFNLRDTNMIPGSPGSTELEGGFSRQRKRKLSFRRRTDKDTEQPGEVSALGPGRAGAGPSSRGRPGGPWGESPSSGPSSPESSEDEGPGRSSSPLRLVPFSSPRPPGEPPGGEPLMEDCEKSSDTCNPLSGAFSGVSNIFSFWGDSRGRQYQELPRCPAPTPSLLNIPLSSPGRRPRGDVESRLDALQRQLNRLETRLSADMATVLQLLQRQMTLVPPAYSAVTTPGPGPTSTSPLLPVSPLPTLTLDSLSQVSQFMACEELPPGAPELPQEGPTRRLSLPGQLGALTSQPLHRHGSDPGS

[10] = target: Sodium-dependent serotonin transporter (Homo sapiens, UniProt P31645); assay: Inhibition of serotonin reuptake at SERT expressed in HEK293 cells; type: cell-based
Sequence of Sodium-dependent serotonin transporter (P31645 whole entry): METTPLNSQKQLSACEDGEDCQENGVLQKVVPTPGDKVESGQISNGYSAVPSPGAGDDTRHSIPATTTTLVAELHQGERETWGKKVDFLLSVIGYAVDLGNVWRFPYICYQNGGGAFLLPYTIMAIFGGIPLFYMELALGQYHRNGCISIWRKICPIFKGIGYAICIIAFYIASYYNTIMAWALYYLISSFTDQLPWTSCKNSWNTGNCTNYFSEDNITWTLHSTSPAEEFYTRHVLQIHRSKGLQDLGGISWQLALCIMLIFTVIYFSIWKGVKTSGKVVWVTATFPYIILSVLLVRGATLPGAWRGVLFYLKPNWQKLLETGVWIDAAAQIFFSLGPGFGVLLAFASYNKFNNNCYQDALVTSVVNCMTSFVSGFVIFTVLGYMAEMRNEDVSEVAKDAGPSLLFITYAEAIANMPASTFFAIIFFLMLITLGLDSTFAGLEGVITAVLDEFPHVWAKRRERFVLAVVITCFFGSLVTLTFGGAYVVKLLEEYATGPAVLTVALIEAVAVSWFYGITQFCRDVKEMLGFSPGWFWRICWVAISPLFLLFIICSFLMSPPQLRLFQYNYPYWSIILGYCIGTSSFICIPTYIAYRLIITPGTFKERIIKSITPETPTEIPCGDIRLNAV

[11] = tested on: Brain; assay: Drug level in mouse brain assessed as (3aR,6aS)-3a-(3,4-dichlorophenyl)octahydrocyclopenta[c]pyrrole level at 30 mg/kg, po; type: ADME, organism-based; set-up: dose 30 mg/kg, route oral; details: in vivo; how it was run: as §2
[12] = Ratio of drug level in brain to plasma in po dosed mouse; type: ADME, organism-based; details: brain and plasma, read-out: BPR; how it was run: as §2
[13] = tested on: Plasma; assay: Plasma concentration in mouse assessed as (3aR,6aS)-3a-(3,4-dichlorophenyl)octahydrocyclopenta[c]pyrrole level at 30 mg/kg, po; type: ADME, organism-based; set-up: dose 30 mg/kg, route oral; details: in vivo; how it was run: as §2
[14] = tested on: Plasma; assay: Plasma concentration in mouse at 30 mg/kg, po; type: ADME, organism-based; set-up: dose 30 mg/kg, route oral; details: in vivo; how it was run: as §2
[15] = Half life in human liver microsomes at 3 uM by LC-MS/MS analysis; type: ADME, Microsome
How it was run: (§4)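 Human or mouse liver microsomes (0.5 mg/mL) incubated with 3 μM compound at 37 °C. Reaction started with NADPH and stopped with methanol containing internal standard. Loss of compound followed over 45 min by LC-MS/MS. Peak area ratio to internal standard plotted against time and the slope of the line taken.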

[16] = tested on: Mus musculus; assay: Toxicity in mouse assessed as increase of spontaneous locomotor activity at 30 mg/kg, po measured for 5 mins; type: organism-based; set-up: dose 30 mg/kg, route oral; details: in vivo
[17] = target: Cytochrome P450 2C9 (Homo sapiens, UniProt P11712); assay: Inhibition of CYP2C9 in human liver microsomes by LC-MS/MS analysis; type: ADME, Microsome; how it was run: as §3
Sequence of Cytochrome P450 2C9 (P11712 whole entry): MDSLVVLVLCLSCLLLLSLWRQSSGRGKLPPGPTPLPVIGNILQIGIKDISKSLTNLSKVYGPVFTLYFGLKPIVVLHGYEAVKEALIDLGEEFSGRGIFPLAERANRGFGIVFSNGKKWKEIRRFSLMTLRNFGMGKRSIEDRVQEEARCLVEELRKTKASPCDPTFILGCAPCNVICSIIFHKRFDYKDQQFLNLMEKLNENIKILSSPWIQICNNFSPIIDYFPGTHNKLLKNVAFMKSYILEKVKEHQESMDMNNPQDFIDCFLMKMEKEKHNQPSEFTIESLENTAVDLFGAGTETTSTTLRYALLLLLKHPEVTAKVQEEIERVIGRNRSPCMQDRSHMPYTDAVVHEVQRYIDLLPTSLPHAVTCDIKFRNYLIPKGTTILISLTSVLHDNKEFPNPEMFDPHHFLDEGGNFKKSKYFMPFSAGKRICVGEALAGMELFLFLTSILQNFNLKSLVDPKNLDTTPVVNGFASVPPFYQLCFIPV

[18] = Half life in mouse liver microsomes at 3 uM by LC-MS/MS analysis; type: ADME, Microsome; how it was run: as §4
[19] = tested on: Brain; assay: Drug level in mouse brain at 30 mg/kg, po; type: ADME, organism-based; set-up: dose 30 mg/kg, route oral; details: in vivo; how it was run: as §2
[20] = target: Cytochrome P450 2C19 (Homo sapiens, UniProt P33261); assay: Inhibition of CYP2C19 in human liver microsomes by LC-MS/MS analysis; type: ADME, Microsome; how it was run: as §3
Sequence of Cytochrome P450 2C19 (P33261 whole entry): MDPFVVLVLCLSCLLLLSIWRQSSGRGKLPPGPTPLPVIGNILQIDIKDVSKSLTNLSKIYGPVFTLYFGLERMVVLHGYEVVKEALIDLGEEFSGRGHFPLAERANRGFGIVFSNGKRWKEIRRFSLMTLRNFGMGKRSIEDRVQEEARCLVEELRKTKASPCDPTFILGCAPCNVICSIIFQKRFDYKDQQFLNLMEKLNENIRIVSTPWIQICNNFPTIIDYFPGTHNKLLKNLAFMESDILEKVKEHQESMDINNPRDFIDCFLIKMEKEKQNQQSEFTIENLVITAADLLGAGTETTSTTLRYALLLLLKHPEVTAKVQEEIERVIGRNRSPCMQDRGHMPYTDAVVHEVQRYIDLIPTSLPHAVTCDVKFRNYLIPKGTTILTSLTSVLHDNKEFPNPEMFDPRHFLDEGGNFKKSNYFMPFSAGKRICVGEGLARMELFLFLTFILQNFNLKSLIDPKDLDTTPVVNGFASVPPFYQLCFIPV

[21] = target: Sodium-dependent dopamine transporter (Homo sapiens, UniProt Q01959); assay: Inhibition of dopamine reuptake at DAT expressed in CHO-K1 cells; type: cell-based
Sequence of Sodium-dependent dopamine transporter (Q01959 whole entry): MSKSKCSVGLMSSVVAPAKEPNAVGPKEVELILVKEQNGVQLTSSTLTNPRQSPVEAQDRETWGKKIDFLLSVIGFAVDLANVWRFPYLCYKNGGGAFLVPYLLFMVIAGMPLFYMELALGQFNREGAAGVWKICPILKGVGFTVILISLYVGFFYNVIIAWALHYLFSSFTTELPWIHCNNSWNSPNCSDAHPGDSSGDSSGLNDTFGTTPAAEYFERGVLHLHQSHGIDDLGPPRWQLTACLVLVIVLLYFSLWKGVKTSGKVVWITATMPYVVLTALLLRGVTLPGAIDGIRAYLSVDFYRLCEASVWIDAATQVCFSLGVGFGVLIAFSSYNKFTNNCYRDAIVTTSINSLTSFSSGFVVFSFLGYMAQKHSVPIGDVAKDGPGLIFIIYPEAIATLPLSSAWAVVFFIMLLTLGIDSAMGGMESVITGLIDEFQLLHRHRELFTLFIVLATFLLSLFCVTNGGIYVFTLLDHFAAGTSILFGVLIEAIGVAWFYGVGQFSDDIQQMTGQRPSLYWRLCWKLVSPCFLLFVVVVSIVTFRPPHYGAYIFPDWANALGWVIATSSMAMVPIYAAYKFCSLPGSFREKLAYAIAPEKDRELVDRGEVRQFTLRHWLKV

[22] = tested on: Mus musculus; assay: Antidepressant activity in mouse assessed as reduction of immobility time at 10 mg/kg, po after 60 mins by tail suspension test relative to control; type: functional; set-up: scale not given: the % may be the effect or the level left; how it was run: as §1
[23] = tested on: Plasma; assay: Plasma concentration in mouse at 3 mg/kg, po; type: ADME, organism-based; set-up: dose 3 mg/kg, route oral; details: in vivo; how it was run: as §2
[24] = target: T1, CYP1A (Homo sapiens, UniProt P04798+P05177); assay: Inhibition of CYP1A in human liver microsomes by LC-MS/MS analysis; type: ADME, Microsome; how it was run: as §3
T1 sequence (P04798 whole entry): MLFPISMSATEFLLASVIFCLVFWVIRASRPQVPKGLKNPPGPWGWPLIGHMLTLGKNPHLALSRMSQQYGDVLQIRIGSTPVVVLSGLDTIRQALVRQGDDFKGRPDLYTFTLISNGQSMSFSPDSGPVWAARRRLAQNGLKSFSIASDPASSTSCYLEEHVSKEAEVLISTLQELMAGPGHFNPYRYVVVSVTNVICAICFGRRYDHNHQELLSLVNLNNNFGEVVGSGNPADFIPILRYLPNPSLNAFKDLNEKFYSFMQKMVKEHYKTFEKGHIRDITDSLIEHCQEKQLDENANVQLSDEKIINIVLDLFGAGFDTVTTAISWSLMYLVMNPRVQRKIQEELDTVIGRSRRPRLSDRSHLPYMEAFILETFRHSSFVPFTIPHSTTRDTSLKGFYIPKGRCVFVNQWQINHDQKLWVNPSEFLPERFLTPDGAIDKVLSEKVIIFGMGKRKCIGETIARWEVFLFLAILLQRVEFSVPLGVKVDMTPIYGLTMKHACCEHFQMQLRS
T1 sequence (P05177 whole entry): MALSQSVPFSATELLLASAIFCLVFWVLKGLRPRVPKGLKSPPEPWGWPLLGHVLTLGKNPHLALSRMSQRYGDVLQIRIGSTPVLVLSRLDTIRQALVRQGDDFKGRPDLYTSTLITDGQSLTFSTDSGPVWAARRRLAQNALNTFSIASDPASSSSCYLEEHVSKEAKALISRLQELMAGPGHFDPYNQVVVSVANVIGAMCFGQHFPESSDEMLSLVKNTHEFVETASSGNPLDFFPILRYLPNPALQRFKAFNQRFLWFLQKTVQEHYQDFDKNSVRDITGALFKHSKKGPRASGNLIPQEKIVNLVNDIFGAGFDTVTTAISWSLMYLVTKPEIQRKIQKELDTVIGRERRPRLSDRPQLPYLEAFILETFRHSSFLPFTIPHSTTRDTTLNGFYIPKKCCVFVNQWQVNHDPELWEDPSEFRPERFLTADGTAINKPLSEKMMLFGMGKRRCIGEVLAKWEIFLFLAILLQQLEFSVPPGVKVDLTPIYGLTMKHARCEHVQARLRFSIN

[25] = target: Cytochrome P450 3A4 (Homo sapiens, UniProt P08684); assay: Inhibition of CYP3A4 in human liver microsomes by LC-MS/MS analysis; type: ADME, Microsome; how it was run: as §3
Sequence of Cytochrome P450 3A4 (P08684 whole entry): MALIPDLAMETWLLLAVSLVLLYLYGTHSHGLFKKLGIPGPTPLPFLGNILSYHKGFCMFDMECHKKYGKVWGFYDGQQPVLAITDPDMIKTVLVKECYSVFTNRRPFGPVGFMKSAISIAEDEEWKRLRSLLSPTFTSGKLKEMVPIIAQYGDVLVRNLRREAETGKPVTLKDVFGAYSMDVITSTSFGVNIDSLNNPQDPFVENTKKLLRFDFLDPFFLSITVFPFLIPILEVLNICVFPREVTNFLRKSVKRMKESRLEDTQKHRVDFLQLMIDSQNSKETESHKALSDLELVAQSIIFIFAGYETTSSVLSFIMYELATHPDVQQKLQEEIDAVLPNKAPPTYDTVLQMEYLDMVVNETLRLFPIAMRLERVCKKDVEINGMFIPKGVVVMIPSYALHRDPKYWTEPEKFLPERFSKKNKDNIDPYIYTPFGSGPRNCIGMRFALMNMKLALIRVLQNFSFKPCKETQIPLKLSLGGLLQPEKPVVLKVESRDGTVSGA

[26] = tested on: Plasma; assay: Plasma concentration in mouse assessed as (3aR,6aS)-3a-(3,4-dichlorophenyl)octahydrocyclopenta[c]pyrrole level at 3 mg/kg, po; type: ADME, organism-based; set-up: dose 3 mg/kg, route oral; details: in vivo; how it was run: as §2
[27] = tested on: Plasma; assay: Plasma concentration in mouse at 10 mg/kg, po; type: ADME, organism-based; set-up: dose 10 mg/kg, route oral; details: in vivo; how it was run: as §2
[28] = tested on: Plasma; assay: Plasma concentration in mouse assessed as (3aR,6aS)-3a-(3,4-dichlorophenyl)octahydrocyclopenta[c]pyrrole level at 10 mg/kg, po; type: ADME, organism-based; set-up: dose 10 mg/kg, route oral; details: in vivo; how it was run: as §2
[29] = tested on: Mus musculus; assay: Antidepressant activity in mouse assessed as reduction of immobility time at 30 mg/kg, po after 60 mins by tail suspension test relative to control; type: functional; set-up: scale not given: the % may be the effect or the level left; how it was run: as §1
[30] = Ratio of drug level in brain to plasma in mouse at 30 mg/kg, po; type: ADME, organism-based; set-up: dose 30 mg/kg, route oral; details: brain and plasma, read-out: BPR; how it was run: as §2
[31] = Plasma protein binding in mouse; type: ADME, cell-free; details: read-out: PPB (converted)
How it was run: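 Protein binding measured with mouse plasma protein.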

[32] = tested on: Mus musculus; assay: Toxicity in mouse assessed as increase of spontaneous locomotor activity at 10 to 30 mg/kg, po measured for 5 mins; type: organism-based; set-up: dose 10-30 mg/kg, route oral; details: in vivo

Clc1ccc([C@@]23CCC[C@@H]2CNC3)cc1Cl
Activity [1]: Dose-dependent effect

CN1C[C@H]2CCCC[C@@]2(c2ccc(Cl)c(Cl)c2)C1 (single isomer, unassigned)
Activity [2]: 28%
Drug uptake [3]: 294 ng/g
Drug uptake [4]: 1054 ng/g
IC50 [5]: 1100 nM
Drug uptake [6]: 440 ng/g
IC50 [7]: 56.2 nM
Drug uptake [8]: 1878 ng/g
IC50 [9]: 4140 nM
IC50 [10]: 9.77 nM
Drug uptake [11]: 6193 ng/g
Kp [12]: 5
Cp [13]: 1228 ng/mL
Cp [14]: 181 ng/mL
half-life at 3 µM [15]: 2.08 h
Activity [16]: Non-toxic
Activity [1]: Dose-dependent effect
IC50 [17]: > 25000 nM
half-life at 3 µM [18]: 0.75 h
Drug uptake [19]: 4203 ng/g
IC50 [20]: 11900 nM
IC50 [21]: 55 nM
Activity [22]: 13%
Cp [23]: 14 ng/mL
IC50 [24]: > 25000 nM
IC50 [25]: 6500 nM
Cp [26]: 114 ng/mL
Cp [27]: 50 ng/mL
Cp [28]: 417 ng/mL
Activity [29]: 16%

Cl.Clc1ccc([C@@]23CCC[C@@H]2CNC3)cc1Cl
Activity [2]: 25%
Kp [30]: 30
Drug uptake [3]: 1747 ng/g
Drug uptake [4]: 5950 ng/g
Cp [14]: 569 ng/mL
fraction unbound [31]: 0.04
Drug uptake [19]: 14050 ng/g
Activity [22]: 29%
Cp [23]: 69 ng/mL
Cp [27]: 214 ng/mL
Activity [29]: 42%
Activity [32]: Non-toxic
